Measurements published in ChEMBL document CHEMBL1122652, “Intensely potent morpholinyl anthracyclines” (J Med Chem, 1984).

Tested on: Mus musculus
Experiment: Antitumor activity against mice baering P388 leukemia (10e6 cells) implanted ip on day 0, after treatment with single ip dose 4.0 mg/kg on day 1.
Assay type: functional
Settings: route intraperitoneal
Summary of the method: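 Mice implanted ip with 10^6 P388 leukemia cells on day 0, then dosed ip either once on day 1 or on days 5, 9 and 13 once the tumour was systemic. Efficacy is T/C, the mean survival time of treated over control mice, expressed as %. T/C > 120% counts as active. The optimum dose is reported.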

| SMILES | T/C [%] |
| --- | --- |
| COc1cccc2c1C(=N)c1c(O)c3c(c(O)c1C2=O)C[C@@](O)(C(=O)CO)CC3OC1CC(N2CCOCC2)C(O)C(C)O1.Cl (some centres undefined) | >215 |

Tested on: Nucleic Acid
Experiment: Inhibition of [3H]uridine incorporation into proliferating L1210 cells.
Assay type: functional, cell-based
Settings: Mus musculus
Summary of the method: (§1)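 Actively growing L1210 cells in culture were exposed to drug, which was first dissolved in Me2SO and diluted to 1% Me2SO final. Incorporation of [3H]thymidine into DNA or [3H]uridine into RNA was measured. ED50 is the drug concentration giving 50% inhibition.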

| SMILES | ED50 [nM] |
| --- | --- |
| COc1cccc2c1C(=N)c1c(O)c3c(c(O)c1C2=O)C[C@@](O)(C(=O)CO)CC3OC1CC(N2CCOCC2)C(O)C(C)O1.Cl (some centres undefined) | 1300 |
| COc1cccc2c1C(=O)c1c(O)c3c(c(O)c1C2=O)C[C@@](O)(C(C)O)CC3OC1CC(N2CCOCC2)C(O)C(C)O1 (some centres undefined) | 530 |
| COc1cccc2c1C(=N)c1c(O)c3c(c(O)c1C2=O)C[C@@](O)(C(=O)CO)CC3OC1CC(N2CCOCC2C#N)C(O)C(C)O1 (some centres undefined) | 4.7 |
| COc1cccc2c1C(=O)c1c(O)c3c(c(O)c1C2=O)C[C@@](O)(C(O)CO)CC3OC1CC(N2CCOCC2)C(O)C(C)O1.Cl (some centres undefined) | 3300 |
| COc1cccc2c1C(=O)c1c(O)c3c(c(O)c1C2=O)C[C@@](O)(C(C)O)CC3OC1CC(N2CCOCC2C#N)C(O)C(C)O1 (some centres undefined) | 2 |
| COc1cccc2c1C(=N)c1c(O)c3c(c(O)c1C2=O)C[C@@](O)(C(O)CO)CC3OC1CC(N2CCOCC2C#N)C(O)C(C)O1 (some centres undefined) | 75 |
| COc1cccc2c1C(=O)c1c(O)c3c(c(O)c1C2=O)C[C@@](O)(C(C)=O)C[C@@H]3O[C@H]1C[C@H](N)[C@H](O)[C@H](C)O1.Cl [DAUNORUBICIN HYDROCHLORIDE] | 330 |

Tested on: Mus musculus
Experiment: Antitumor activity against mice baering P388 leukemia (10e6 cells) implanted ip on day 0, after treatment with single ip dose 0.4 mg/kg on day 1.
Assay type: functional
Settings: route intraperitoneal

| SMILES | T/C [%] |
| --- | --- |
| COc1cccc2c1C(=O)c1c(O)c3c(c(O)c1C2=O)C[C@@](O)(C(O)CO)CC3OC1CC(N2CCOCC2)C(O)C(C)O1.Cl (some centres undefined) | >145 |

Tested on: Calf thymus DNA
Experiment: Effect on thermal denaturation temperature (delta Tm) of helical DNA
Assay type: nucleic-acid assay
Settings: Bos taurus
Summary of the method: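 ΔTm was taken as the Tm of the drug–calf thymus DNA complex minus the Tm of DNA alone. Drug was at 5.2 × 10^-6 M in 0.01 M phosphate buffer (pH 7) containing EDTA and 5% Me2SO. Values below 1 were considered insignificant binding.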

| ΔTm [°C] | SMILES |
| --- | --- |
| 3.2 | COc1cccc2c1C(=N)c1c(O)c3c(c(O)c1C2=O)C[C@@](O)(C(=O)CO)CC3OC1CC(N2CCOCC2C#N)C(O)C(C)O1 (some centres undefined) |
| 0.8 | COc1cccc2c1C(=N)c1c(O)c3c(c(O)c1C2=O)C[C@@](O)(C(O)CO)CC3OC1CC(N2CCOCC2C#N)C(O)C(C)O1 (some centres undefined) |

Tested on: Nucleic Acid
Experiment: Inhibition of [3H]thymidine incorporation into proliferating L1210 cells.
Assay type: functional, cell-based
Settings: Mus musculus
Summary of the method: as §1

| SMILES | ED50 [nM] |
| --- | --- |
| COc1cccc2c1C(=N)c1c(O)c3c(c(O)c1C2=O)C[C@@](O)(C(=O)CO)CC3OC1CC(N2CCOCC2)C(O)C(C)O1.Cl (some centres undefined) | 2600 |
| COc1cccc2c1C(=O)c1c(O)c3c(c(O)c1C2=O)C[C@@](O)(C(C)O)CC3OC1CC(N2CCOCC2)C(O)C(C)O1 (some centres undefined) | 2200 |
| COc1cccc2c1C(=N)c1c(O)c3c(c(O)c1C2=O)C[C@@](O)(C(=O)CO)CC3OC1CC(N2CCOCC2C#N)C(O)C(C)O1 (some centres undefined) | 31 |
| COc1cccc2c1C(=O)c1c(O)c3c(c(O)c1C2=O)C[C@@](O)(C(O)CO)CC3OC1CC(N2CCOCC2)C(O)C(C)O1.Cl (some centres undefined) | 7500 |
| COc1cccc2c1C(=O)c1c(O)c3c(c(O)c1C2=O)C[C@@](O)(C(C)O)CC3OC1CC(N2CCOCC2C#N)C(O)C(C)O1 (some centres undefined) | 19 |
| COc1cccc2c1C(=N)c1c(O)c3c(c(O)c1C2=O)C[C@@](O)(C(O)CO)CC3OC1CC(N2CCOCC2C#N)C(O)C(C)O1 (some centres undefined) | 580 |
| COc1cccc2c1C(=O)c1c(O)c3c(c(O)c1C2=O)C[C@@](O)(C(C)=O)C[C@@H]3O[C@H]1C[C@H](N)[C@H](O)[C@H](C)O1.Cl [DAUNORUBICIN HYDROCHLORIDE] | 660 |

Tested on: Mus musculus
Experiment: Antitumor activity against mice baering P388 leukemia (10e6 cells) implanted ip on day 0, after treatment with three ip doses (8 mg/kg) on day 5,9,13 when tumor became systemic.
Assay type: functional
Settings: not given

| SMILES | T/C [%] |
| --- | --- |
| COc1cccc2c1C(=O)c1c(O)c3c(c(O)c1C2=O)C[C@@](O)(C(C)=O)C[C@@H]3O[C@H]1C[C@H](N)[C@H](O)[C@H](C)O1.Cl [DAUNORUBICIN HYDROCHLORIDE] | 130 |

Tested on: not listed separately
Experiment: Partition coefficient (log P) was the log of ratio of concentration in octanol / water partitioned concentration in phosphate buffer at pH 7.4.
Assay type: physicochemical
Settings: not given

| logD | SMILES |
| --- | --- |
| 2.03 | COc1cccc2c1C(=O)c1c(O)c3c(c(O)c1C2=O)C[C@@](O)(C(C)O)CC3OC1CC(N2CCOCC2)C(O)C(C)O1 (some centres undefined) |
| 1.97 | COc1cccc2c1C(=N)c1c(O)c3c(c(O)c1C2=O)C[C@@](O)(C(=O)CO)CC3OC1CC(N2CCOCC2C#N)C(O)C(C)O1 (some centres undefined) |
| 0.66 | COc1cccc2c1C(=O)c1c(O)c3c(c(O)c1C2=O)C[C@@](O)(C(C)=O)C[C@@H]3O[C@H]1C[C@H](N)[C@H](O)[C@H](C)O1.Cl [DAUNORUBICIN HYDROCHLORIDE] |

| SMILES | logD |
| --- | --- |
| COc1cccc2c1C(=N)c1c(O)c3c(c(O)c1C2=O)C[C@@](O)(C(=O)CO)CC3OC1CC(N2CCOCC2)C(O)C(C)O1.Cl (some centres undefined) | 1.8 |

Tested on: Mus musculus
Experiment: Antitumor activity against mice baering P388 leukemia (10e6 cells) implanted ip on day 0, after treatment with three ip doses (0.5 mg/kg) on day 5,9,13 when tumor became systemic.
Assay type: functional
Settings: not given

| SMILES | T/C [%] |
| --- | --- |
| COc1cccc2c1C(=N)c1c(O)c3c(c(O)c1C2=O)C[C@@](O)(C(=O)CO)CC3OC1CC(N2CCOCC2C#N)C(O)C(C)O1 (some centres undefined) | 157 |

Tested on: Calf thymus DNA
Experiment: Change in thermal denaturation temperature of calf thymus DNA
Assay type: nucleic-acid assay
Settings: Bos taurus
Summary of the method: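 Calf thymus DNA with drug at 5.2 X 10^-6 M in 0.01 M phosphate buffer pH 7 containing EDTA and 5% Me2SO. ΔTm is the thermal denaturation temperature of the DNA–drug complex minus that of DNA alone. Values <1 count as insignificant binding.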

| ΔTm [°C] | SMILES |
| --- | --- |
| 4.1 | COc1cccc2c1C(=O)c1c(O)c3c(c(O)c1C2=O)C[C@@](O)(C(C)O)CC3OC1CC(N2CCOCC2)C(O)C(C)O1 (some centres undefined) |
| 3.9 | COc1cccc2c1C(=O)c1c(O)c3c(c(O)c1C2=O)C[C@@](O)(C(O)CO)CC3OC1CC(N2CCOCC2)C(O)C(C)O1.Cl (some centres undefined) |
| 10.5 | COc1cccc2c1C(=O)c1c(O)c3c(c(O)c1C2=O)C[C@@](O)(C(C)=O)C[C@@H]3O[C@H]1C[C@H](N)[C@H](O)[C@H](C)O1.Cl [DAUNORUBICIN HYDROCHLORIDE] |

| SMILES | ΔTm [°C] |
| --- | --- |
| COc1cccc2c1C(=N)c1c(O)c3c(c(O)c1C2=O)C[C@@](O)(C(=O)CO)CC3OC1CC(N2CCOCC2)C(O)C(C)O1.Cl (some centres undefined) | 4.3 |
| COc1cccc2c1C(=O)c1c(O)c3c(c(O)c1C2=O)C[C@@](O)(C(C)O)CC3OC1CC(N2CCOCC2C#N)C(O)C(C)O1 (some centres undefined) | 4.2 |
